Test results as given in ChEMBL document CHEMBL3758165, “In vitro interactions between anidulafungin and nonsteroidal anti-inflammatory drugs on biofilms of Candida spp” (2016).

Assays:
Type in all cases: functional
Candida albicans [1] = experiment: Antibiofilm activity against Candida albicans ATCC 10231 after 48 hrs by XTT reduction assay relative to control; parameters: scale not given: the % may be the effect or the level left
Summary of the method: (§1)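 Biofilms grown on autoclaved PVC disks: 1·10^6 cfu ml-1 cells, adhesion 1.5 h at 37 °C shaking 100 rpm, PBS wash, then 48 h at 37 °C in RPMI 1640 (MOPS, pH 7). Metabolic activity read by XTT–menadione reduction, 2 h at 37 °C, supernatant formazan at 490 nm, relative to drug-free control; triplicate on different days.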

Candida albicans [2] = experiment: Antibiofilm activity against Candida albicans ATCC 90028 after 48 hrs by XTT reduction assay relative to control; parameters: scale not given: the % may be the effect or the level left; summary of the method: as §1
Nakaseomyces glabratus [3] = experiment: Antibiofilm activity against Candida glabrata ATCC 15126 after 48 hrs by XTT reduction assay relative to control; parameters: scale not given: the % may be the effect or the level left; summary of the method: as §1
[4] = tested on: Meyerozyma guilliermondii; experiment: Antibiofilm activity against Candida guilliermondii a83 after 48 hrs by XTT reduction assay relative to control; parameters: scale not given: the % may be the effect or the level left
Nakaseomyces glabratus [5] = experiment: Antibiofilm activity against Candida glabrata 18a10 by two dimensional checkerboard dilution method in presence of aspirin
Summary of the method: (§2)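 Preformed 48 h disk biofilms (RPMI 1640, MOPS pH 7, 37 °C), PBS-washed, exposed 24 h at 37 °C on rocker to two-dimensional checkerboard of anidulafungin plus NSAID in RPMI; NSAID final 0.1 µM to 100 mM. XTT reduction at 490 nm; SMIC = combination giving 50% metabolic reduction versus drug-free control; FIC index calculated; triplicate on different days.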

Candida albicans [6] = experiment: Antibiofilm activity against Candida albicans ATCC 90028 assessed as fractional inhibitory concentration by two dimensional checkerboard dilution method in presence of aspirin; summary of the method: as §2
Nakaseomyces glabratus [7] = experiment: Antibiofilm activity against Candida glabrata ATCC 15126 assessed as fractional inhibitory concentration by two dimensional checkerboard dilution method in presence of aspirin; summary of the method: as §2
[8] = tested on: Meyerozyma guilliermondii; experiment: Antibiofilm activity against Candida guilliermondii ATCC 6260 assessed as fractional inhibitory concentration by two dimensional checkerboard dilution method in presence of aspirin; summary of the method: as §2
Candida albicans [9] = experiment: Antibiofilm activity against Candida albicans ATCC 10231 by two dimensional checkerboard dilution method in presence of diclofenac; summary of the method: as §2
Candida albicans [10] = experiment: Antibiofilm activity against Candida albicans ATCC 24433 assessed as fractional inhibitory concentration by two dimensional checkerboard dilution method in presence of diclofenac; summary of the method: as §2
Candida albicans [11] = experiment: Antibiofilm activity against Candida albicans 17a18 by two dimensional checkerboard dilution method in presence of diclofenac; summary of the method: as §2
[12] = tested on: Meyerozyma guilliermondii; experiment: Antibiofilm activity against Candida guilliermondii a410 by two dimensional checkerboard dilution method in presence of diclofenac
Summary of the method: (§3)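 Biofilms were grown on PVC disks from 2 ml of a 1·10^6 cfu/ml cell suspension. Adhesion ran 1.5 h at 37 °C with shaking at 100 rpm. Disks were PBS-washed, then matured 48 h at 37 °C in RPMI 1640 (MOPS, pH 7). Biofilms were washed again and given 24 h at 37 °C of anidulafungin/NSAID checkerboard combinations (NSAID final 0.1 µM–100 mM). Read-out was XTT-menadione (2 h, 37 °C, 490 nm). SMIC was defined as 50% reduction versus drug-free control, from which FICI was calculated. Triplicates were run on different days.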

Candida albicans [13] = experiment: Antibiofilm activity against Candida albicans ATCC 90028 assessed as fractional inhibitory concentration by two dimensional checkerboard dilution method in presence of ibuprofen; summary of the method: as §2
Candida albicans [14] = experiment: Antibiofilm activity against Candida albicans 17a18 by two dimensional checkerboard dilution method in presence of ibuprofen; summary of the method: as §2
Nakaseomyces glabratus [15] = experiment: Antibiofilm activity against Candida glabrata 18a10 by two dimensional checkerboard dilution method in presence of ibuprofen; summary of the method: as §2
[16] = tested on: Meyerozyma guilliermondii; experiment: Antibiofilm activity against Candida guilliermondii ATCC 6260 assessed as fractional inhibitory concentration by two dimensional checkerboard dilution method in presence of ibuprofen; summary of the method: as §2
[17] = tested on: Meyerozyma guilliermondii; experiment: Antibiofilm activity against Candida guilliermondii a410 assessed as fractional inhibitory concentration by two dimensional checkerboard dilution method in presence of ibuprofen; summary of the method: as §3
[18] = tested on: Meyerozyma guilliermondii; experiment: Antibiofilm activity against Candida guilliermondii ATCC 6260 at 0.1 uM to 100 mM after 48 hrs by XTT reduction assay relative to control; parameters: scale not given: the % may be the effect or the level left
Summary of the method: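 Biofilms grown on sterilized PVC disks: 1·10^6 cfu/ml Candida cells adhered for 1.5 h at 37 °C with shaking, washed with PBS, then matured 48 h at 37 °C in RPMI 1640 (MOPS, pH 7). Preformed biofilms were washed and exposed to drug, alone or in two-dimensional checkerboard combination, in RPMI 1640 for 24 h at 37 °C on a rocker.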

| Structure (SMILES) | Activity (Candida albicans [1]) [%] | Activity (Candida albicans [2]) [%] | Activity (Nakaseomyces glabratus [3]) [%] | Activity [4] [%] | MIC (Nakaseomyces glabratus [5]) [µg/mL] | Ratio (Candida albicans [6]) | Ratio (Nakaseomyces glabratus [7]) | Ratio [8] | MIC (Candida albicans [9]) [µg/mL] | Ratio (Candida albicans [10]) | MIC (Candida albicans [11]) [µg/mL] | MIC [12] [µg/mL] | Ratio (Candida albicans [13]) | MIC (Candida albicans [14]) [µg/mL] | MIC (Nakaseomyces glabratus [15]) [µg/mL] | Ratio [16] | Ratio [17] | Activity [18] [%] |
| --- | --- | --- | --- | --- | --- | --- | --- | --- | --- | --- | --- | --- | --- | --- | --- | --- | --- | --- |
| CCCCCOc1ccc(-c2ccc(-c3ccc(C(=O)N[C@@H]4C[C@@H](O)[C@@H](O)NC(=O)[C@@H]5[C@@H](O)[C@@H](C)CN5C(=O)[C@H]([C@@H](C)O)NC(=O)[C@H]([C@H](O)[C@@H](O)c5ccc(O)cc5)NC(=O)[C@@H]5C[C@@H](O)CN5C(=O)[C@H]([C@H](C)O)NC4=O)cc3)cc2)cc1 | 33.98 | 16.09 | 27.41 | 47.83 | 0.1 | 0.05 | 0.05 | 0.05 | 0.1 | 0.05 | 0.1 | 0.1 | 0.2 | 0.4 | 0.1 | 0.2 | 0.2 |  |
| O=C([O-])Cc1ccccc1Nc1c(Cl)cccc1Cl.[Na+] [DICLOFENAC SODIUM] |  |  |  |  |  |  |  |  |  |  |  |  |  |  |  |  |  | 60.98 |
